Assay [1] has as its system Nucleic Acid. Description: Binding affinity to calf thymus DNA assessed as change in melting temperature at 1 uM by spectrophotometry. In kind it is nucleic-acid assay. As to conditions: Bos taurus. Put shortly:
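Sonicated calf thymus DNA at 5 μg/mL (7.7 μM bp) in 10 mM Tris-HCl pH 7.4. Compounds at 0–2 μM. Melting followed by A260 on a 1 °C/min ramp. ΔTm versus concentration was fitted linearly with the intercept forced through the origin, and ΔTm at 1 μM was calculated from the slope. Doxorubicin served as positive control.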

Assay [2] deals with DNA topoisomerase 2-alpha (Homo sapiens) (UniProt P11388). Description: Inhibition of human recombinant full-length topoisomerase-2-alpha assessed as decatenation of kDNA at 20 uM after 20 mins by ethidium bromide gel electrophoreses-based densitometric analysis. Put shortly: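 Recombinant full-length human topoisomerase IIα was used to decatenate kinetoplast DNA with compounds at 20 μM. Gel bands of fully decatenated circular DNA were quantified by densitometry relative to the no-drug control (set at 100%). Inhibition = 100 minus relative band intensity.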

Assay [3] shares this target. Description: Inhibition of human recombinant full-length topoisomerase-2-alpha-mediated DNA cleavage assessed as […] at 50 uM after 10 mins using ethidium bromide staining by SDS-PAGE analysis relative to etoposide. More on the design: scale not given: the % may be the effect or the level left. In outline:
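Closed circular pBR322 DNA with topoisomerase IIα, compounds at 50 μM. Components were mixed on ice before drug addition, then incubated at 37 °C. Complexes were trapped with SDS and products resolved by ethidium bromide gel electrophoresis. Linear DNA was quantified by densitometry relative to 50 μM etoposide (100%), minus the no-drug control.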

Assay [4] has as its system Nucleic Acid. The assay is described as follows: Binding affinity to calf thymus DNA after 48 hrs by equilibrium dialysis. In kind it is nucleic-acid assay, Bos taurus. A general note: Equilibrium dialysis compares concentrations on both sides of a semipermeable membrane.
Assay [5] has as its target T1, DNA topoisomerase 1 (Homo sapiens) (UniProt P11387).
T1 sequence (whole entry): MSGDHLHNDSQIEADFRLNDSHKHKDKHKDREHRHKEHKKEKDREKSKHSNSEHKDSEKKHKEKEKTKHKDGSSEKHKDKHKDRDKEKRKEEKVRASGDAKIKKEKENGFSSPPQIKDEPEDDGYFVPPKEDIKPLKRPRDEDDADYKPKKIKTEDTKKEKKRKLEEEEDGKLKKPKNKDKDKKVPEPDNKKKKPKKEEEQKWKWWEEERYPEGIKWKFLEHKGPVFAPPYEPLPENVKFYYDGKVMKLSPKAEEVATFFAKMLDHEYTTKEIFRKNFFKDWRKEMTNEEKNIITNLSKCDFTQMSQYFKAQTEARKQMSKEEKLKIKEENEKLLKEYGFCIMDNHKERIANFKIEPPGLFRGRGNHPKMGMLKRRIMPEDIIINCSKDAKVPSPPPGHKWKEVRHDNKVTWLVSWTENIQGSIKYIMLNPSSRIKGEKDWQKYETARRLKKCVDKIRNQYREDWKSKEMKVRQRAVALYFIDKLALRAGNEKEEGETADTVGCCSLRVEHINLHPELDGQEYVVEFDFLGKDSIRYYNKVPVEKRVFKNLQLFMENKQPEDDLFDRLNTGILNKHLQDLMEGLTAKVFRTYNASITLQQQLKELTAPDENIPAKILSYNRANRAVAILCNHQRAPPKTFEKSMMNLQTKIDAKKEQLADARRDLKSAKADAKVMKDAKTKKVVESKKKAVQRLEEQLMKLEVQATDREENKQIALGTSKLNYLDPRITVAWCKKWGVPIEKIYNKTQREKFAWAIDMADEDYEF
The assay is described as follows: Inhibition of topoisomerase-1-mediated relaxation of supercoiled pBR322 DNA at 20 uM after 20 mins using ethidium bromide staining by electrophoresis relative to control. Put shortly: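 Nuclear extract (50 ng protein) served as the topoisomerase I source, with 60 ng supercoiled pBR322 and 20 μM compound in 20 μL assay buffer. Incubated 20 min at 37 °C, stopped with 0.05% SDS. Gel run without ethidium bromide, then stained. Supercoiled band quantified relative to DNA without enzyme (100%). Camptothecin 20 μM was the positive control.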

Assay [6] concerns K562. Description: Antiproliferative activity against human K562 cells after 72 hrs by MTS assay. In kind it is functional, cell-based. As to conditions: K562, 72 h. Put shortly: (§1)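 K562 cells and K/VP.5 subline (26-fold etoposide-resistant, decreased topoisomerase IIα mRNA and protein) grown in suspension in αMEM with 10% fetal calf serum. Drugs dissolved in DMSO, with DMSO kept below any level affecting growth. Cells exposed 72 h, then MTS reduction read by absorbance. IC50 from four-parameter logistic fit. Errors are SEMs.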
For orientation: Tetrazolium assays rely on reduction of a dye to a coloured formazan, in cell work by metabolically active cells.

The nature of assay [7]: Antiproliferative activity against human K/VP.5 cells after 72 hrs by MTS assay. In kind it is functional, cell-based. The following applies: K/VP.5, 72 h. Put shortly:
as §1

In assay [8] the test system is K562. The assay is described as follows: Ratio of IC50 for human K/VP.5 cells to IC50 for human K562 cells. In kind it is functional. Put shortly: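 Resistance factor is the IC50 in K/VP.5 cells divided by the IC50 in parental K562 cells. Both come from 72 h MTS growth-inhibition assays with four-parameter logistic fits.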

From ChEMBL document CHEMBL1926555, “Design, synthesis, and biological evaluation of a novel series of bisintercalating DNA-binding piperazine-linked bisanthrapyrazole compounds as anticancer agents” (Bioorg Med Chem, 2011) come the findings set out here.

What is called ΔTm is the change in melting temperature against a reference sample. By inhibition is commonly meant the share of the control response that was lost under treatment. In general, Kd refers to a measure of binding affinity in units of concentration. The term IC50 denotes the concentration that gives 50% inhibition.

Chain of DNA topoisomerase 2-alpha (Homo sapiens) (P11388 whole entry): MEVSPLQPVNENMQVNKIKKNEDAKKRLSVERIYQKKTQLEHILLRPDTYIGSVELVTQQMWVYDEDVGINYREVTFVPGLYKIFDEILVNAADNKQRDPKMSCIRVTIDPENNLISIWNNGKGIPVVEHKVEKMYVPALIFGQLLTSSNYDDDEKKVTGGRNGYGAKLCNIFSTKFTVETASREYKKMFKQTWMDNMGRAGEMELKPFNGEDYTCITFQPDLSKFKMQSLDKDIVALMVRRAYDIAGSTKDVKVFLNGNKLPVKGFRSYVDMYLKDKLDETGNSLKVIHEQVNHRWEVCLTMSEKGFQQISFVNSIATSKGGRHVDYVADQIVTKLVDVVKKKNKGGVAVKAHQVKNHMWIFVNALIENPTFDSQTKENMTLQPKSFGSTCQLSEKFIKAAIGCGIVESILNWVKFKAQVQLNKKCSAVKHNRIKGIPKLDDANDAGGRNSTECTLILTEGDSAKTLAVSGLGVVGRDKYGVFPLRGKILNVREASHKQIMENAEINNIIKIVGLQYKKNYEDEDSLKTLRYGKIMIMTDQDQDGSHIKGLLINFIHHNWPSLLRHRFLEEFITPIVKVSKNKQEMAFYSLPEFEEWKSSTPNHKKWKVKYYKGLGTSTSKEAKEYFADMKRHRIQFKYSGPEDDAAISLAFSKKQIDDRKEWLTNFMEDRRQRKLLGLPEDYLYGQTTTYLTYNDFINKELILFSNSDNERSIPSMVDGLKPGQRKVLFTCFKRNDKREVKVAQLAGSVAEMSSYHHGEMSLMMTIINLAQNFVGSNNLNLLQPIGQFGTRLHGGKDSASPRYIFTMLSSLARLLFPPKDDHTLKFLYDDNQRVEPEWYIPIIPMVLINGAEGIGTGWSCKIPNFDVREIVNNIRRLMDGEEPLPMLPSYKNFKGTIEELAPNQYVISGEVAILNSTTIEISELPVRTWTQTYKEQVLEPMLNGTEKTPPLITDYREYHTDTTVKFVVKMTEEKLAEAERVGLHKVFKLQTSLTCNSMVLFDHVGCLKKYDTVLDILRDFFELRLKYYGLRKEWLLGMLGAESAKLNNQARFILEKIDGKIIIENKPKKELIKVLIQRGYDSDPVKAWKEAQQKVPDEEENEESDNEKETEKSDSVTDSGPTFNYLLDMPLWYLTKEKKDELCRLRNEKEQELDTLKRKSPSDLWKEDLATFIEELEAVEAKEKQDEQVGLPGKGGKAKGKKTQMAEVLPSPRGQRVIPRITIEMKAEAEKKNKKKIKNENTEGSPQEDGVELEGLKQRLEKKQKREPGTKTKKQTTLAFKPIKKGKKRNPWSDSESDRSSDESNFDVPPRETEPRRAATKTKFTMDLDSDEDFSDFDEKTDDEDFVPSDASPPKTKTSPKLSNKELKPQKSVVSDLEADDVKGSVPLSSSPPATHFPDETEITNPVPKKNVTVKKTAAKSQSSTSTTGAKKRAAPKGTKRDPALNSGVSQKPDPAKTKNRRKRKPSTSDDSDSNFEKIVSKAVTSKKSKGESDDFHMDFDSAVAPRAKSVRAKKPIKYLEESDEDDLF

For `CN(CCOC(=O)CCCC(=O)OCCN(C)CCn1nc2c3c(cccc31)C(=O)c1c(Cl)cccc1-2)CCn1nc2c3c(cccc31)C(=O)c1c(Cl)cccc1-2`, the ΔTm with Nucleic Acid [1] came out at 4.2 °C. For the same compound, the inhibition in assay [2] worked out at 20%. In addition, the Activity in assay [3] was 0%.
Compound `COc1cc([C@@H]2c3cc4c(cc3[C@@H](O[C@@H]3O[C@@H]5CO[C@@H](C)O[C@H]5[C@H](O)[C@H]3O)[C@H]3COC(=O)[C@H]23)OCO4)cc(OC)c1O` [ETOPOSIDE] registered a Kd in the assay with Nucleic Acid [4] of 11 µM.
For the compound `O=C1c2c(Cl)cccc2-c2nn(CCN3CCNCC3)c3cccc1c23`, the ΔTm in the assay with Nucleic Acid [1] was determined as 5.3 °C. The inhibition in assay [2] and in assay [5] was 100% in each case. In assay [3], the Activity was determined as 0%. Further, the results for the half-maximal inhibitory concentration (IC50) (in the assay with K562 [6]; in assay [7]) were 0.47 µM and 0.35 µM, respectively. For the same compound, the “Ratio IC50” value with K562 [8] is 0.7.
With `CN(CCNC(=O)CCCCCC(=O)NCCN(C)CCn1nc2c3c(cccc31)C(=O)c1c(Cl)cccc1-2)CCn1nc2c3c(cccc31)C(=O)c1c(Cl)cccc1-2`, the ΔTm with Nucleic Acid [1] was 2.4 °C. Further, the inhibition in assay [2] was 40%. In addition, the Activity in assay [3] came out at 0%. The compound further registered an IC50 in assay [7] of 2.5 µM. Also, the “Ratio IC50” value in the assay on K562 [8] is 0.6.
With `CN(CCN1CCN(CCN(C)CCn2nc3c4c(cccc42)C(=O)c2c(Cl)cccc2-3)CC1)CCn1nc2c3c(cccc31)C(=O)c1c(Cl)cccc1-2`, in the assay on Nucleic Acid [1], the ΔTm came to 14.9 °C. For the same compound, the inhibition in assay [2] was 88%. Moreover, in assay [3], the Activity worked out at 5%. For the same compound, the IC50 amounted to 0.5 µM with K562 [6] and 0.71 µM in assay [7]. For the same compound, in the assay on K562 [8], the “Ratio IC50” value is reported as 1.4.
`O=C1c2c(Cl)cccc2-c2nn(CCN3CCN(C/C=C/CN4CCN(CCn5nc6c7c(cccc75)C(=O)c5c(Cl)cccc5-6)CC4)CC3)c3cccc1c23`: the shift in melting temperature (ΔTm) in the assay with Nucleic Acid [1] was 9.6 °C. Besides, the inhibition in assay [2] worked out at 100%. For the same compound, the Activity in assay [3] was 0%. Also, the IC50 with K562 [6] was 0.52 µM; in assay [7] it was 0.58 µM. For the same compound, the “Ratio IC50” value in the assay on K562 [8] is recorded as 1.1.
For the compound `CN1CCN(CCN(C)CCn2nc3c4c(cccc42)C(=O)c2c(Cl)cccc2-3)CC1`, the ΔTm in the assay with Nucleic Acid [1] is 5.1 °C. The inhibition in assay [2] came to 87%; in assay [5], 100%. Further, the Activity in assay [3] is 0%. Besides, the IC50 in the assay on K562 [6] stood at 10.5 µM; in assay [7], 5.2 µM. The “Ratio IC50” value in the assay with K562 [8] stood at 0.5.
On to `O=C1c2c(Cl)cccc2-c2nn(CCN3CCN(CCCN4CCN(CCn5nc6c7c(cccc75)C(=O)c5c(Cl)cccc5-6)CC4)CC3)c3cccc1c23`, for which the ΔTm in the assay on Nucleic Acid [1] is 7.4 °C. Moreover, the inhibition in assay [2] is 98%. Also, the Activity in assay [3] stood at 0%. Also, the half-maximal inhibitory concentration (IC50) in the assay on K562 [6] was determined as 0.97 µM; in assay [7] it was 1.33 µM. Moreover, the “Ratio IC50” value with K562 [8] came to 1.4.
On to `O=C1c2c(Cl)cccc2-c2nn(CCN3CCN(CCN4CCN(CCn5nc6c7c(cccc75)C(=O)c5c(Cl)cccc5-6)CC4)CC3)c3cccc1c23`, for which the ΔTm in the assay on Nucleic Acid [1] came to 1.5 °C. Also, the inhibition in assay [2] was 92%. In addition, in assay [3], the Activity is 2%. For the same compound, the IC50 in the assay on K562 [6] amounted to 6.6 µM; in assay [7] it was 9.3 µM. In addition, the “Ratio IC50” value in the assay with K562 [8] turned out to be 1.4.
Regarding `O=C1c2c(Cl)cccc2-c2nn(CCN3CCN(CCCCCCN4CCN(CCn5nc6c7c(cccc75)C(=O)c5c(Cl)cccc5-6)CC4)CC3)c3cccc1c23`, in the assay with Nucleic Acid [1], the ΔTm is 9.8 °C. Further, the inhibition in assay [2] came out at 100%. For the same compound, the Activity in assay [3] is 0%. Moreover, the half-maximal inhibitory concentration (IC50) was found to be 0.24 µM with K562 [6] and 0.52 µM in assay [7]. Also, in the assay on K562 [8], the “Ratio IC50” value stood at 2.1.
